Source: ChEMBL document CHEMBL5154850, “A platform for the rapid synthesis of proteolysis targeting chimeras (Rapid-TAC) under miniaturized conditions” (Eur J Med Chem, 2022)
Active and inactive are the calls of the source. The calls are words filed in the database; no cut-off is given here.

Tests used:
[1] = target: T1, von Hippel-Lindau disease tumor suppressor/Androgen receptor (Homo sapiens, UniProt P10275+P40337); test: PROTAC activity at VHL/AR in human LNCaP cells assessed as induction of AR degradation at 1 to 10 uM measured after 16 hrs by western blot analysis; format: cell-based; settings: dose 1-10 µM
Outline: (§1)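 LNCaP cells kept in RPMI with 10% FBS, 1% HEPES, 1% sodium pyruvate and 1% penicillin/streptomycin at 37 °C, 5% CO2, then exposed to PROTACs for 16 h. Lysis in RIPA buffer with protease inhibitors and 1 mM PMSF. BCA-equalized protein run on 7.5% SDS-PAGE, blocked in 5% milk/TBS-T, anti-AR primary overnight at 4 °C, β-actin loading control, HRP secondary 1 h, chemiluminescent imaging.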
Target sequence in this assay (P10275 whole entry, looked up): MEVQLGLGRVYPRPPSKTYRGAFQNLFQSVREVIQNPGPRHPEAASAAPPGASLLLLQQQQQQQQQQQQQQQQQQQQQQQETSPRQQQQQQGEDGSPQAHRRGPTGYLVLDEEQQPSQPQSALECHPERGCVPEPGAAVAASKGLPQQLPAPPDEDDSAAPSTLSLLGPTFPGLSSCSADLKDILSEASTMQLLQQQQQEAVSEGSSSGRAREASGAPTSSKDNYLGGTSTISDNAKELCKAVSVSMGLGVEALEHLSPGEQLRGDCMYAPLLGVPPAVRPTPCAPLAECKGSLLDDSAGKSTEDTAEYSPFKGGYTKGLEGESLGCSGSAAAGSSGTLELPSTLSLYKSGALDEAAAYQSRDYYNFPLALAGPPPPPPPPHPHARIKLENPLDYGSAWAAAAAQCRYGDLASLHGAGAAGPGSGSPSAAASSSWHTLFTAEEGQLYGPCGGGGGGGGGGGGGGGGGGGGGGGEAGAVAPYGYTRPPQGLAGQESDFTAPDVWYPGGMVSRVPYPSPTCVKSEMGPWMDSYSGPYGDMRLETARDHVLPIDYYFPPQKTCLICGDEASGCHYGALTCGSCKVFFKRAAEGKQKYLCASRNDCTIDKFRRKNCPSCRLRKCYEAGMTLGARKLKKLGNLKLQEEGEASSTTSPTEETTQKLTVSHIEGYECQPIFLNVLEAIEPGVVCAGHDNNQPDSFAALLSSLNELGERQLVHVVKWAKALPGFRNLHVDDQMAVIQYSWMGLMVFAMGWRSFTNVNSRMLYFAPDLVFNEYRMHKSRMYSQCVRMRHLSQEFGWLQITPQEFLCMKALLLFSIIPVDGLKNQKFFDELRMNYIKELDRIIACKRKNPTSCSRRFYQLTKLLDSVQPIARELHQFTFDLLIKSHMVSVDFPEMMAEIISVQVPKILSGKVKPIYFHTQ
Target sequence in this assay (P40337 whole entry, looked up): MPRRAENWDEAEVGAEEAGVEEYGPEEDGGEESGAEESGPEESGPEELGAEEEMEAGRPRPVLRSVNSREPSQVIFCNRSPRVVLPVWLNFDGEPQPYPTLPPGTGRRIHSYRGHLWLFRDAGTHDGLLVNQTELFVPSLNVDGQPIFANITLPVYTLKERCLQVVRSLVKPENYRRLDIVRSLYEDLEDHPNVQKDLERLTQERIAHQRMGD

[2] = target: T2, von Hippel-Lindau disease tumor suppressor/Bromodomain-containing protein 4 (Homo sapiens, UniProt O60885+P40337); test: PROTAC activity at VHL/BRD4 in human MV4-11 cells assessed as induction of BRD4 degradation measured after 12 hrs by western blot analysis
[3] = target: T2, von Hippel-Lindau disease tumor suppressor/Bromodomain-containing protein 4; test: PROTAC activity at VHL/BRD4 in human MV4-11 cells assessed as induction of BRD4 degradation at 3 to 100 nM measured after 12 hrs by western blot analysis; settings: dose 3-100 nM
[4] = target: T1, von Hippel-Lindau disease tumor suppressor/Androgen receptor; test: PROTAC activity at VHL/AR in human LNCaP cells assessed as induction of AR degradation at 1 uM measured after 16 hrs by western blot analysis relative to control; format: cell-based; outline: as §1
Target sequence in this assay (P10275 whole entry, looked up): as the sequence (P10275 whole entry, looked up) above
Target sequence in this assay (P40337 whole entry, looked up): as the sequence (P40337 whole entry, looked up) above

[5] = target: T1, von Hippel-Lindau disease tumor suppressor/Androgen receptor; test: PROTAC activity at VHL/AR in human LNCaP cells assessed as induction of AR degradation at 0.01 to 1 uM measured after 16 hrs by western blot analysis; format: cell-based; settings: dose 0.1-10 µM, in the assay text read “0.1 to 10 uM” for “0.01 to 1 uM”; outline: as §1
Target sequence in this assay (P10275 whole entry, looked up): as the sequence (P10275 whole entry, looked up) above
Target sequence in this assay (P40337 whole entry, looked up): as the sequence (P40337 whole entry, looked up) above

[6] = target: T1, von Hippel-Lindau disease tumor suppressor/Androgen receptor; test: PROTAC activity at VHL/AR in human LNCaP cells assessed as induction of AR degradation measured after 16 hrs by western blot analysis; format: cell-based; outline: as §1
Target sequence in this assay (P10275 whole entry): as the sequence (P10275 whole entry, looked up) above
Target sequence in this assay (P40337 whole entry): as the sequence (P40337 whole entry, looked up) above

[7] = target: T1, von Hippel-Lindau disease tumor suppressor/Androgen receptor; test: PROTAC activity at VHL/AR in human LNCaP cells assessed as induction of AR degradation at 10 uM measured after 16 hrs by western blot analysis relative to control; format: cell-based; outline: as §1
Target sequence in this assay (P10275 whole entry, looked up): as the sequence (P10275 whole entry, looked up) above
Target sequence in this assay (P40337 whole entry, looked up): as the sequence (P40337 whole entry, looked up) above

[8] = target: T1, von Hippel-Lindau disease tumor suppressor/Androgen receptor; test: PROTAC activity at VHL/AR in human LNCaP cells assessed as reduction in AR level at 100 nM measured after 6 hrs by western blot analysis; format: cell-based
Outline: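 AR time-course blot in LNCaP cells (RPMI, 10% FBS, 37 °C, 5% CO2) with degrader at 100 nM over varied exposure times. Lysates in RIPA with protease inhibitors, equal protein by BCA, 7.5% SDS-PAGE, anti-AR overnight at 4 °C, β-actin loading reference, HRP detection.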
Target sequence in this assay (P10275 whole entry, looked up): as the sequence (P10275 whole entry, looked up) above
Target sequence in this assay (P40337 whole entry, looked up): as the sequence (P40337 whole entry, looked up) above

[9] = target: T2, von Hippel-Lindau disease tumor suppressor/Bromodomain-containing protein 4; test: PROTAC activity at VHL/BRD4 in human MV4-11 cells assessed as induction of BRD4 degradation at 1 uM measured after 24 hrs by western blot analysis; format: cell-based
Outline: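 MV-4-11 cells grown in IMDM with 10% FBS and 1% penicillin/streptomycin at 37 °C, 5% CO2. Library screen at 1 and 10 μM for 24 h; follow-up at 100, 30, 10 and 3 nM and dose response for 12 h. RIPA lysates, BCA-normalized, 7.5% SDS-PAGE, anti-BRD4 overnight at 4 °C, β-actin control, HRP-secondary chemiluminescence.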

T2 sequence (P40337 whole entry, looked up, other chains not shown): as the sequence (P40337 whole entry, looked up) above

SMILES	Activity [1]	also measured
CC1(C)[C@H](NC(=O)c2ccc3c(c2)CN(C2CCC(=O)NC2=O)C3=O)C(C)(C)[C@H]1Oc1ccc(C#N)c(Cl)c1 (some centres not stated)	Active	–
Cc1ncsc1-c1ccc(CNC(=O)[C@@H]2C[C@@H](O)CN2C(=O)[C@@H](NC(=O)CCCCCCN2Cc3cc(C(=O)N[C@H]4C(C)(C)[C@H](Oc5ccc(C#N)c(Cl)c5)C4(C)C)ccc3C2=O)C(C)(C)C)cc1	Active	–
Cc1ncsc1-c1ccc(CNC(=O)[C@@H]2C[C@@H](O)CN2C(=O)[C@@H](NC(=O)COCCOCCOCCOCCN2Cc3cc(C(=O)N[C@H]4C(C)(C)[C@H](Oc5ccc(C#N)c(Cl)c5)C4(C)C)ccc3C2=O)C(C)(C)C)cc1	Active	–
Cc1ncsc1-c1ccc(CNC(=O)[C@@H]2C[C@@H](O)CN2C(=O)[C@@H](NC(=O)CCCCN2Cc3cc(NC(=O)C[C@@H]4N=C(c5ccc(Cl)cc5)c5c(sc(C)c5C)-n5c(C)nnc54)ccc3C2=O)C(C)(C)C)cc1	–	DC50 [2]: 8.9 nM; Activity [3]: Active
Cc1ncsc1-c1ccc(CNC(=O)[C@@H]2C[C@@H](O)CN2C(=O)[C@@H](NC(=O)CCCCCCCCN2Cc3cc(C(=O)N[C@H]4C(C)(C)[C@H](Oc5ccc(C#N)c(Cl)c5)C4(C)C)ccc3C2=O)C(C)(C)C)cc1	Active	–
Cc1ncsc1-c1ccc(CNC(=O)[C@@H]2C[C@@H](O)CN2C(=O)[C@@H](NC(=O)COCCN2Cc3cc(C(=O)N[C@H]4C(C)(C)[C@H](Oc5ccc(C#N)c(Cl)c5)C4(C)C)ccc3C2=O)C(C)(C)C)cc1	Active	–
Cc1ncsc1-c1ccc(CNC(=O)[C@@H]2C[C@@H](O)CN2C(=O)[C@@H](NC(=O)COCCOCCOCCN2Cc3cc(C(=O)N[C@H]4C(C)(C)[C@H](Oc5ccc(C#N)c(Cl)c5)C4(C)C)ccc3C2=O)C(C)(C)C)cc1	Active	–
Cc1ncsc1-c1ccc(CNC(=O)[C@@H]2C[C@@H](O)CN2C(=O)[C@@H](NC(=O)CCCCCCCN2Cc3ccc(C(=O)N[C@H]4C(C)(C)[C@H](Oc5ccc(C#N)c(Cl)c5)C4(C)C)cc3C2=O)C(C)(C)C)cc1	Active	Activity [4]: 73%; Activity [5]: Active; DC50 [6]: 41.9 nM; Activity [7]: 40%; Activity [8]: Active
Cc1ncsc1-c1ccc(CNC(=O)[C@@H]2C[C@@H](O)CN2C(=O)[C@@H](NC(=O)COCCOCCN2Cc3cc(C(=O)N[C@H]4C(C)(C)[C@H](Oc5ccc(C#N)c(Cl)c5)C4(C)C)ccc3C2=O)C(C)(C)C)cc1	Active	–
Cc1ncsc1-c1ccc(CNC(=O)[C@@H]2C[C@@H](O)CN2C(=O)[C@@H](NC(=O)CCCCN2Cc3cc(C(=O)N[C@H]4C(C)(C)[C@H](Oc5ccc(C#N)c(Cl)c5)C4(C)C)ccc3C2=O)C(C)(C)C)cc1	Active	–
Cc1ncsc1-c1ccc(CNC(=O)[C@@H]2C[C@@H](O)CN2C(=O)[C@@H](NC(=O)CCCCCCCNC(=O)c2ccc(C(=O)N[C@H]3C(C)(C)[C@H](Oc4ccc(C#N)c(Cl)c4)C3(C)C)cc2)C(C)(C)C)cc1	–	Activity [5]: Active
Cc1ncsc1-c1ccc(CNC(=O)[C@@H]2C[C@@H](O)CN2C(=O)[C@@H](NC(=O)CCCCCCCN2Cc3cc(C(=O)N[C@H]4C(C)(C)[C@H](Oc5ccc(C#N)c(Cl)c5)C4(C)C)ccc3C2=O)C(C)(C)C)cc1	–	Activity [5]: Active
Cc1ncsc1-c1ccc(CNC(=O)[C@@H]2C[C@@H](O)CN2C(=O)[C@@H](NC(=O)CCCCCCCCCCN2Cc3cc(C(=O)N[C@H]4C(C)(C)[C@H](Oc5ccc(C#N)c(Cl)c5)C4(C)C)ccc3C2=O)C(C)(C)C)cc1	Active	–
Cc1ncsc1-c1ccc(CNC(=O)[C@@H]2C[C@@H](O)CN2C(=O)[C@@H](NC(=O)CCCCCN2Cc3cc(C(=O)N[C@H]4C(C)(C)[C@H](Oc5ccc(C#N)c(Cl)c5)C4(C)C)ccc3C2=O)C(C)(C)C)cc1	Active	–
Cc1ncsc1-c1ccc(CNC(=O)[C@@H]2C[C@@H](O)CN2C(=O)[C@@H](NC(=O)CCN2Cc3cc(C(=O)N[C@H]4C(C)(C)[C@H](Oc5ccc(C#N)c(Cl)c5)C4(C)C)ccc3C2=O)C(C)(C)C)cc1	Active	–
Cc1ncsc1-c1ccc(CNC(=O)[C@@H]2C[C@@H](O)CN2C(=O)[C@@H](NC(=O)CCCCN2Cc3ccc(NC(=O)C[C@@H]4N=C(c5ccc(Cl)cc5)c5c(sc(C)c5C)-n5c(C)nnc54)cc3C2=O)C(C)(C)C)cc1	–	Activity [9]: Active
